Test results as given in ChEMBL document CHEMBL3526048, “In vitro metabolism of rivoglitazone, a novel peroxisome proliferator-activated receptor γ agonist, in rat, monkey, and human liver microsomes and freshly isolated hepatocytes” (Drug Metab Dispos, 2011).

Experiments:
Assay type in all cases: ADME
[1] = biological target: T1, UDP-glucuronosyltransferase 2B17 (Homo sapiens, UniProt O75795); test: Activity of human UGT2B17 expressed in microsomes isolated from baculovirus infected insect cell assessed as enzyme-mediated 2-mercapto-3-(4-((6-methoxy-1-methyl-1H-benzo[d]imidazol-2-yl)methoxy)phenyl)propanoic acid formation at 20 uM after 4 hrs by radio-HPLC/LC-MS/MS analysis in presence of UDPGA
T1 sequence (O75795 whole entry): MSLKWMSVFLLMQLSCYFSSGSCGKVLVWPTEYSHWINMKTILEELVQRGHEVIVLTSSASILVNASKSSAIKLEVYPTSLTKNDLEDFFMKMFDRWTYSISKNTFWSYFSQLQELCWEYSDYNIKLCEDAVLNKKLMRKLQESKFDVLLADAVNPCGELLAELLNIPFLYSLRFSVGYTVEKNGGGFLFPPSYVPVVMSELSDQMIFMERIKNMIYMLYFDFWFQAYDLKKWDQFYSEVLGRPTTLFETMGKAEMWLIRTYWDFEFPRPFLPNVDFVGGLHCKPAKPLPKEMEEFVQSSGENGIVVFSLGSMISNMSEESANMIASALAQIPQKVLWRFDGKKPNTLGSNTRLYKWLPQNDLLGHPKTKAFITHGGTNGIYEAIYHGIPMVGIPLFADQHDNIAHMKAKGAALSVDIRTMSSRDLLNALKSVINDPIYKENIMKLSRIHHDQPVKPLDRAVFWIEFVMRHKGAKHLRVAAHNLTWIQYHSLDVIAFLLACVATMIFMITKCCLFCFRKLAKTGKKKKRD

Liver microsome [2] = test: Drug metabolism in human liver microsomes assessed as formation of 5-(4-((6-methoxy-1H-benzo[d]imidazol-2-yl)methoxy)benzyl)thiazolidine-2,4-dione at 20 uM after 2 hrs by radio-HPLC/LC-MS/MS analysis in presence of NADPH-generating system and NADPH-generating system/SAM
[3] = biological target: T2, UDP-glucuronosyltransferase 1A3 (Homo sapiens, UniProt P35503); test: Activity of human UGT1A3 expressed in microsomes isolated from baculovirus infected insect cell assessed as enzyme-mediated 3-(4-((6-methoxy-1-methyl-1H-benzo[d]imidazol-2-yl)methoxy)phenyl)-2-(methylthio)propanoic acid formation at 20 uM after 4 hrs by radio-HPLC/LC-MS/MS analysis in presence of NADPH-generating system/SAM and UDPGA/SAM in presence of UDPGA and UDPGA/SAM
T2 sequence (P35503 whole entry): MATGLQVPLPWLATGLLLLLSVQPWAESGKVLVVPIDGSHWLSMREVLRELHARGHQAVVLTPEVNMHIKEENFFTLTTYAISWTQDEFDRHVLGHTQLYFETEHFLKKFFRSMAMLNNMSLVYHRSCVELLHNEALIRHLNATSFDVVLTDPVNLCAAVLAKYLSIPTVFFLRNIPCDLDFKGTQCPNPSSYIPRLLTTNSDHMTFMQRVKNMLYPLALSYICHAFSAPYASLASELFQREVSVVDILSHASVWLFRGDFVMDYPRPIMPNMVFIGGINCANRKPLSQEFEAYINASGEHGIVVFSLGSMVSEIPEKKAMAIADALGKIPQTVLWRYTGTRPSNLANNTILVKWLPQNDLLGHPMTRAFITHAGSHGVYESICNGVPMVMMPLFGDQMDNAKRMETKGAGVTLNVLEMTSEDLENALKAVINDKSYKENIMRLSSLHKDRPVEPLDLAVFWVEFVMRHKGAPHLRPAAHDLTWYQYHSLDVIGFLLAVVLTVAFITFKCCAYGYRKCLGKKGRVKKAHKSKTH

Liver microsome [4] = test: Drug metabolism in human liver microsomes assessed as formation of 3-(4-((6-methoxy-1-methyl-1H-benzo[d]imidazol-2-yl)methoxy)phenyl)-2-(methylsulfinyl)propanamide at 20 uM after 2 hrs by radio-HPLC/LC-MS/MS analysis in presence of NADPH-generating system/SAM
[5] = biological target: T2, UDP-glucuronosyltransferase 1A3; test: Activity of human UGT1A3 expressed in microsomes isolated from baculovirus infected insect cell assessed as enzyme-mediated 2-mercapto-3-(4-((6-methoxy-1-methyl-1H-benzo[d]imidazol-2-yl)methoxy)phenyl)propanamide formation at 20 uM after 4 hrs by radio-HPLC/LC-MS/MS analysis in presence of NADPH-generating system and NADPH-generating system/SAM in presence of UDPGA and UDPGA/SAM
Cytochrome P450 3A4 [6] = biological target: T3, Cytochrome P450 3A4 (Homo sapiens, UniProt P08684); test: Activity of human CYP3A4 expressed in microsomes isolated from baculovirus infected insect cell assessed as enzyme-mediated 3-(4-((6-methoxy-1-methyl-1H-benzo[d]imidazol-2-yl)methoxy)phenyl)-2-(methylsulfinyl)propanamide formation at 20 uM after 2 hrs by radio-HPLC/LC-MS/MS analysis in presence of NADPH-generating system/SAM
T3 sequence (P08684 whole entry): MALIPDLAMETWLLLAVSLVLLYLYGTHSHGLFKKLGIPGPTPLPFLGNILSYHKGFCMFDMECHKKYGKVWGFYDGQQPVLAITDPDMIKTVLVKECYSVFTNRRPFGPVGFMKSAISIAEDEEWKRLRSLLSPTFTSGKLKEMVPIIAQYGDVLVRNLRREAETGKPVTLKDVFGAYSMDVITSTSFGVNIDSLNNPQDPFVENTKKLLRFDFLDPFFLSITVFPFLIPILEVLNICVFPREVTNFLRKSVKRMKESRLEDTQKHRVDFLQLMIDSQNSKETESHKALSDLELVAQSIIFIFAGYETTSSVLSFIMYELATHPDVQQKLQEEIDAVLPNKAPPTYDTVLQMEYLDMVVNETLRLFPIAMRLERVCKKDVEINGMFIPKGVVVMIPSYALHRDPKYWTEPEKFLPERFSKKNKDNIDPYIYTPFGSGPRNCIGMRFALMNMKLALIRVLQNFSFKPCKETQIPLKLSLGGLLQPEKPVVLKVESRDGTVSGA

Cytochrome P450 2C8 = biological target: T4, Cytochrome P450 2C8 (Homo sapiens, UniProt P10632); test: Activity of human CYP2C8 expressed in microsomes isolated from baculovirus infected insect cell assessed as enzyme-mediated 2-hydroxy-3-(4-((6-methoxy-1-methyl-1H-benzo[d]imidazol-2-yl)methoxy)phenyl)propanamide formation at 20 uM after 2 hrs by radio-HPLC/LC-MS/MS analysis in presence of NADPH-generating system and NADPH-generating system/SAM
T4 sequence (P10632 whole entry): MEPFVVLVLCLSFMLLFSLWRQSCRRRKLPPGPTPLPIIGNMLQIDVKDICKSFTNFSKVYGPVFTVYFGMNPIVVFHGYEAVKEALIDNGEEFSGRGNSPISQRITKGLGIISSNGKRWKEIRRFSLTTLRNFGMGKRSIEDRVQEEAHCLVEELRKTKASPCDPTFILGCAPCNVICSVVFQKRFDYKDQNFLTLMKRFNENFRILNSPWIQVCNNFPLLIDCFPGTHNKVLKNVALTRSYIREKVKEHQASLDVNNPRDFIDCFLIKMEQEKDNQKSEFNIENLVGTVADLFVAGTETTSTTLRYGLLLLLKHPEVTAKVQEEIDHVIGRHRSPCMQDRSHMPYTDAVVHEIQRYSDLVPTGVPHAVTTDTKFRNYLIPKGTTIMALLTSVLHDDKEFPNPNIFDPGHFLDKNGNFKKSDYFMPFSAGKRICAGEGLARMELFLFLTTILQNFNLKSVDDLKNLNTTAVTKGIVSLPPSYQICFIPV
Procedure, shortened: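 Baculovirus/insect-cell microsomes expressing single human CYPs, 1 mg/ml protein, with 50 mM potassium phosphate (pH 7.4) or 100 mM Tris-HCl (pH 7.5). NADPH-generating system: 2 mM NADP⁺, 20 mM glucose 6-phosphate, 2 units/ml G6PDH, 10 mM MgCl₂. [¹⁴C]rivoglitazone at 20 μM, 2 h at 37°C with shaking. Control used insect-cell control supersomes. Stopped with acetonitrile; supernatant concentrated under nitrogen; metabolites analysed by radio-HPLC, LC-MS and LC-MS/MS.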

Cytochrome P450 3A5 = Cytochrome P450 3A5 (Homo sapiens, UniProt P20815); test: (§1) Activity of human CYP3A5 expressed in microsomes isolated from baculovirus infected insect cell assessed as enzyme-mediated 5-(4-((6-methoxy-1H-benzo[d]imidazol-2-yl)methoxy)benzyl)thiazolidine-2,4-dione formation at 20 uM after 2 hrs by radio-HPLC/LC-MS/MS analysis in presence of NADPH-generating system and NADPH-generating system/SAM
Chain of Cytochrome P450 3A5 (P20815 whole entry): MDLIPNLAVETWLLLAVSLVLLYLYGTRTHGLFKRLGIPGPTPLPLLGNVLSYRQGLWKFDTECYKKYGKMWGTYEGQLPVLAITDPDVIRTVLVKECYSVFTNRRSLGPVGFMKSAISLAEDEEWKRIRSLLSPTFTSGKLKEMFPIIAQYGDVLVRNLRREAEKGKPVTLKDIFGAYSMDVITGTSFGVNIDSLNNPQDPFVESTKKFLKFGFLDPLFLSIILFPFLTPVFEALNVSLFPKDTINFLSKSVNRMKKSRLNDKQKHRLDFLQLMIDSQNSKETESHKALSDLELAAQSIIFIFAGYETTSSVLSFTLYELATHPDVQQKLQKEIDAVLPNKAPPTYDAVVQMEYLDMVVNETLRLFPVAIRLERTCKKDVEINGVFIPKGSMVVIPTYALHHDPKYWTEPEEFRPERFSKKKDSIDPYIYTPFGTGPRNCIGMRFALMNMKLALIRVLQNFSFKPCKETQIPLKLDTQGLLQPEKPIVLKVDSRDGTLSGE
Procedure, shortened: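 cDNA-expressed human CYP3A5 in baculovirus-insect-cell microsomes (1 mg/ml protein) was incubated with [¹⁴C]rivoglitazone (20 μM) in 50 mM potassium phosphate (pH 7.4) or 100 mM Tris-HCl (pH 7.5). NADPH-generating system: 2 mM NADP⁺, 20 mM glucose 6-phosphate, 2 units/ml G6PDH, 10 mM MgCl₂. Incubation ran 2 h at 37°C with shaking; insect-cell control supersomes served as control. Acetonitrile stop, supernatant concentrated, then radio-HPLC, LC-MS and LC-MS/MS.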

Cytochrome P450 3A4 [7] = biological target: T3, Cytochrome P450 3A4; test: as §1, with “CYP3A4” for “CYP3A5”

COc1ccc2nc(COc3ccc(C[14CH]4SC(=O)NC4=O)cc3)n(C)c2c1.Cl (racemic)
Drug metabolism [1]: metabolite_not_detected
Drug metabolism (Liver microsome [2]): metabolite_detected
Drug metabolism [3]: metabolite_not_detected
Drug metabolism (Liver microsome [4]): metabolite_detected
Drug metabolism [5]: metabolite_not_detected
Drug metabolism (Cytochrome P450 3A4 [6]): metabolite_not_detected
Drug metabolism (Cytochrome P450 2C8): metabolite_detected
Drug metabolism (Cytochrome P450 3A5): metabolite_detected
Drug metabolism (Cytochrome P450 3A4 [7]): metabolite_detected
